Experimental data from PMC9315039 (Angewandte Chemie (International Ed. in English), 2022).
Like-named read-outs stand apart in the source and are kept apart here.

Columns and labels:
SIRT5 [1] = target: T1, SIRT5 (Homo sapiens, UniProt Q9NXA8); assay: End-point SIRT5 deglutarylase inhibition assay; assay type: biochemical; conditions: Figure 1A; inhibitor 100 μM; NI = no inhibition
T1 sequence (Q9NXA8 34-310): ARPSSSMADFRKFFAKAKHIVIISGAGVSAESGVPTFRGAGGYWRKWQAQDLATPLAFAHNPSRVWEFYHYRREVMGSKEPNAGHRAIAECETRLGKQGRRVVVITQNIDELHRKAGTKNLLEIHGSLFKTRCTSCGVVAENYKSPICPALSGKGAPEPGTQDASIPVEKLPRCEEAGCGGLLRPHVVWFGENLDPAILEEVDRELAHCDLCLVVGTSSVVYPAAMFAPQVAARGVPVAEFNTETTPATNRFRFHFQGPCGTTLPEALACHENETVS
How it was run: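 End-point deglutarylase assay using recombinant SIRT5 (150 nM) with Ac-LGKglut-AMC substrate (50 μM). Results are given as IC50 from dose-response curves (mean ± SD) or as %-inhibition at stated concentrations. Each value comes from at least two individual assays run in duplicate.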

SIRT5 [2] = target: T1, SIRT5; assay: Continuous SIRT5 enzyme inhibition assay; assay type: biochemical
How it was run: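 Continuous trypsin-coupled progression-curve assay with SIRT5 80 nM, NAD⁺ 500 μM, Ac-LGKglu-AMC 40 μM and trypsin 1.70 ng×μL⁻¹, run at several inhibitor concentrations. k_obs was plotted against inhibitor concentration and fitted to slow-binding mechanism A or B, giving Ki and rate constants.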

SIRT5 in HEK293T cells = target: T2, SIRT5 in HEK293T cells (Homo sapiens, UniProt Q9NXA8); assay: Isothermal dose-response cellular thermal shift assay; assay type: cell-based
T2 sequence (Q9NXA8 37-310): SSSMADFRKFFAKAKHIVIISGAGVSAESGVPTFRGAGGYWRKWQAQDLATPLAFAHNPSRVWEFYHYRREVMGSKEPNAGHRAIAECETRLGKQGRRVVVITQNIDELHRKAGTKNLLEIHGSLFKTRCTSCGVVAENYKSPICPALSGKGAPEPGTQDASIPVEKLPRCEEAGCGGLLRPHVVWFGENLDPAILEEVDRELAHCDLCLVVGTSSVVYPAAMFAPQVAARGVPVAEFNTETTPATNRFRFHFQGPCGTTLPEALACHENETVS
How it was run: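 ITDRF-CETSA in HEK293T cells. Cells were treated 2 h with test compound at 2.6 nM–10 μM, with a reference inhibitor at 10 μM as internal control. Samples were heated at 52 °C and soluble SIRT5 was detected by immunoblot. EC50 came from fitted dose-response curves (n≥2), and EC50s of masked/unmasked pairs were compared.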

HEK293T cells = assay: MTT cell viability assay, HEK293T; assay type: cell-based, human; conditions: concentrations up to 100 μM
How it was run: (§1)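 Viability dose-response in cultured SKM-1, OCI-AML2, MOLM-13 (AML) and HEK293T cells, with concentrations up to 100 μM. GI50 was taken from dose-response curves. Data come from three individual assays performed in duplicate.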

[3] = system: SIRT5 activity in HeLa cells; assay: Live cell imaging of SIRT5 activity; assay type: cell-based; conditions: 10 μM inhibitor, co-treatment with labeled peptide substrate 250 µM, 6 hours
How it was run: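 HeLa cells were co-treated with a dye-labeled succinylated peptide substrate and test compound at 10 μM. Mitochondrial SIRT5 desuccinylation triggers peptide self-assembly, and the resulting fluorescence was read in cells. This was single-concentration only, without dose-response.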

SKM-1 cells = assay: MTT cell viability assay, SKM-1; assay type: cell-based; conditions: concentrations up to 100 μM
How it was run: as §1

Compound | %-inhibition of SIRT5 deglutarylase activity at 100 μM (SIRT5 [1]) | Ki (SIRT5 [2]) | EC50 (SIRT5 in HEK293T cells) | further results
CCCCNC(=S)NCCCC[C@H](NS(=O)(=O)c1cccc(F)c1)C(=O)N[C@@H](Cc1c[nH]c2ccccc12)C(=O)NC1CCC1 [Compound 2] | did not show substantial inhibition |  |  | 
O=C(NC1CCC1)[C@H](Cc1c[nH]c2ccccc12)NC(=O)[C@H](CCCCNC(=S)NCCCO)NS(=O)(=O)c1cccc(F)c1 [Compound 3] | did not show substantial inhibition |  |  | 
NC(=O)CCNC(=S)NCCCC[C@H](NS(=O)(=O)c1cccc(F)c1)C(=O)N[C@@H](Cc1c[nH]c2ccccc12)C(=O)NC1CCC1 [Compound 4] |  | micromolar range |  | 

The next lines start with results.

%-inhibition of SIRT5 deglutarylase activity at 100 μM (SIRT5 [1]) | Ki (SIRT5 [2]) | EC50 (SIRT5 in HEK293T cells) | Compound | further results
 |  | > 10 µM | O=C1CC(CCNC(=S)NCCCC[C@H](NS(=O)(=O)c2cccc(F)c2)C(=O)N[C@@H](Cc2c[nH]c3ccccc23)C(=O)NC2CCC2)=NO1 [Compound 22] | Ki (SIRT5 [2]; Ki): ~0.1 µM
 | low nanomolar range | 1.3 µM | O=C(NC1CCC1)[C@H](Cc1c[nH]c2ccccc12)NC(=O)[C@H](CCCCNC(=S)NCCc1nnn[nH]1)NS(=O)(=O)c1cccc(F)c1 [Compound 24] | decrease in viability of HEK293T cells (HEK293T cells): None of the acidic compounds 1, 16, and 24 caused substantial decrease in viability; inhibition of SIRT5 activity in HeLa cells (fluorescence) [3]: inhibition of SIRT5 activity; decrease in viability of SKM-1 cells (SKM-1 cells): None of the acidic compounds 1, 16, and 24 caused substantial decrease in viability
 | micromolar range |  | O=C(CCNC(=S)NCCCC[C@H](NS(=O)(=O)c1cccc(F)c1)C(=O)N[C@@H](Cc1c[nH]c2ccccc12)C(=O)NC1CCC1)NO [Compound 27] | 
